How the values were obtained:
[1] = target: Serine/threonine-protein kinase 32C (Homo sapiens) (UniProt Q86UX6); assay: Inhibition of biotinylated ligand binding to wild-type human partial length YANK3 (M68 to G486 residues) expressed in bacterial expression system at 50 nM measured after 1 hr by kinomescan assay relative to control
Summary of the method: (§1)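 Kinase-tagged T7 phage was grown in an E. coli BL21-derived host at 32 °C until lysis, and the lysate was clarified. Kinase was bound to streptavidin beads carrying a biotinylated ligand, with test compound at 50 nM (final DMSO), in binding buffer for 1 h at rt. Bound kinase was eluted and quantified by qPCR. Result is POC relative to the DMSO (100%) and control-compound (0%) references.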

[2] = target: Serine/threonine-protein kinase RIO3 (Homo sapiens) (UniProt O14730); assay: Inhibition of biotinylated ligand binding to wild-type human full length RIOK3 (M1 to E519 residues) expressed in bacterial expression system assessed at 50 nM measured after 1 hr by kinomescan assay relative to control; summary of the method: as §1
Chain of Serine/threonine-protein kinase RIO3 (Homo sapiens) (O14730 whole entry, the tested form may be a part): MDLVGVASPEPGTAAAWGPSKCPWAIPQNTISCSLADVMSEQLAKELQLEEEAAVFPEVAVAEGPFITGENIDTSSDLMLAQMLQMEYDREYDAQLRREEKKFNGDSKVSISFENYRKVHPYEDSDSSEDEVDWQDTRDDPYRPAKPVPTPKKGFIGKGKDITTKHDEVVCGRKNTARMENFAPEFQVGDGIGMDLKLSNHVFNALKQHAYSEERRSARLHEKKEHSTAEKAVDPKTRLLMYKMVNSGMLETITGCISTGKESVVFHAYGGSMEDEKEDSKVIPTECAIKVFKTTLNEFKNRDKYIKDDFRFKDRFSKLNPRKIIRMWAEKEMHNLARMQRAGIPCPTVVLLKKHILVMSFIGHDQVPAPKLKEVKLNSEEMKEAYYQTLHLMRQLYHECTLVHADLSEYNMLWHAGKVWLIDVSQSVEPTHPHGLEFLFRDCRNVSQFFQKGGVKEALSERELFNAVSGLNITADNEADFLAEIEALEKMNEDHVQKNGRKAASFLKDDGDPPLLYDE

[3] = target: Phosphatidylinositol 5-phosphate 4-kinase type-2 beta (Homo sapiens) (UniProt P78356); assay: Inhibition of biotinylated ligand binding to wild-type human full length PIP5K2B (M1 to T416 residues) expressed in bacterial expression system at 50 nM measured after 1 hr by kinomescan assay relative to control; summary of the method: as §1
Chain of Phosphatidylinositol 5-phosphate 4-kinase type-2 beta (Homo sapiens) (P78356 whole entry, the tested form may be a part): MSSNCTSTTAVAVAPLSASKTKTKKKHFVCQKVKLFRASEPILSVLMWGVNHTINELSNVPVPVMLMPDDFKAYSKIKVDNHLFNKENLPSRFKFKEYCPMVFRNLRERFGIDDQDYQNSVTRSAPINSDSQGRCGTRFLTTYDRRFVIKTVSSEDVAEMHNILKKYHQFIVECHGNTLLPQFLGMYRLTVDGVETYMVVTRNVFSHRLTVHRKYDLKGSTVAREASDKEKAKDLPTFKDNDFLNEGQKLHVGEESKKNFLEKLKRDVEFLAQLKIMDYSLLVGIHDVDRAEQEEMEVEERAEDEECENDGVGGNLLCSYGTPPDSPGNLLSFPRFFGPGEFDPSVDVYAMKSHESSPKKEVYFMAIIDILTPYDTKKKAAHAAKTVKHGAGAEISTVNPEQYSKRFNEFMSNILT

[4] = target: 1-phosphatidylinositol 3-phosphate 5-kinase (Homo sapiens) (UniProt Q9Y2I7); assay: Inhibition of biotinylated ligand binding to wild-type human partial length PIKFYVE (F1512 to C2098 residues) expressed in mammalian expression system at 50 nM measured after 1 hr by kinomescan assay relative to control
[5] = target: Interleukin-1 receptor-associated kinase 3 (Homo sapiens) (UniProt Q9Y616); assay: Inhibition of biotinylated ligand binding to wild-type human partial length IRAK3 (V147 to E596 residues) expressed in bacterial expression system at 50 nM measured after 1 hr by kinomescan assay relative to control; summary of the method: as §1
Chain of Interleukin-1 receptor-associated kinase 3 (Homo sapiens) (Q9Y616 whole entry, the tested form may be a part): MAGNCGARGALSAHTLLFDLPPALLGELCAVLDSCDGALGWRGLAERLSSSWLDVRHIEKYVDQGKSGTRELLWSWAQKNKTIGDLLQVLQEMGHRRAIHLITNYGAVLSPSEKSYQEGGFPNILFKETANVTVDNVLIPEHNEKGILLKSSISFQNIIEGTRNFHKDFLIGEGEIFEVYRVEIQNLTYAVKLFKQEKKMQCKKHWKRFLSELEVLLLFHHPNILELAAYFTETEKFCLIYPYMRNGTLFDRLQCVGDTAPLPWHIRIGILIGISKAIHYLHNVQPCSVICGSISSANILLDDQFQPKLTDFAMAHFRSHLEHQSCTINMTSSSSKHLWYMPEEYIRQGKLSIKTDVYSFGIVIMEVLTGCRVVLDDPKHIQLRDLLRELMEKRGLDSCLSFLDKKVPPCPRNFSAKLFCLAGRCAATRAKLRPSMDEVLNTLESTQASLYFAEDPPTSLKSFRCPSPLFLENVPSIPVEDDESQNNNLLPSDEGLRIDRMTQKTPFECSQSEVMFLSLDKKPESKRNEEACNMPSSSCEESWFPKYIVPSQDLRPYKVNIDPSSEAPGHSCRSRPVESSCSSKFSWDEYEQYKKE

[6] = target: Vascular endothelial growth factor receptor 3 (Homo sapiens) (UniProt P35916); assay: Inhibition of biotinylated ligand binding to wild-type human partial length FLT4 (E821 to E1196 residues) expressed in bacterial expression system at 50 nM measured after 1 hr by kinomescan assay relative to control; summary of the method: as §1
[7] = target: Cyclin-dependent kinase 7 (Homo sapiens) (UniProt P50613); assay: Inhibition of biotinylated ligand binding to wild-type human full length CDK7 (M1 to L344 residues) expressed in mammalian expression system at 50 nM measured after 1 hr by kinomescan assay relative to control
Chain of Cyclin-dependent kinase 7 (Homo sapiens) (P50613 whole entry, the tested form may be a part): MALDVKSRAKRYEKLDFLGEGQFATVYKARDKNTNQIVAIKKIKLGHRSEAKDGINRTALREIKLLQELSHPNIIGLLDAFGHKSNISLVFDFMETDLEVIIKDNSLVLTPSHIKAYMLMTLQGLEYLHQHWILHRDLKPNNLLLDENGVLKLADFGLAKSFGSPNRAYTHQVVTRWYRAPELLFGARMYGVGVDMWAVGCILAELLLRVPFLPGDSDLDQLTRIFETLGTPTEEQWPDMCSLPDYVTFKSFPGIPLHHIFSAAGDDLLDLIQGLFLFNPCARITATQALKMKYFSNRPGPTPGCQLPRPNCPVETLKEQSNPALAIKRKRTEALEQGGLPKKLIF
Summary of the method: (§2)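 Competition binding: kinase was bound to streptavidin beads carrying a biotinylated ligand, with test compound at 50 nM, in 20% SeaBlock, 0.17x PBS, 0.05% Tween 20 and 6 mM DTT for 1 h at rt with shaking. After washing, kinase was eluted with 0.5 μM free ligand and quantified by qPCR. Result is POC relative to the DMSO (100%) and control-compound (0%) references.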

[8] = target: Cyclin-dependent kinase 8 (Homo sapiens, UniProt P49336); assay: Inhibition of biotinylated ligand binding to wild-type human partial length CDK8 (M1 to T360 residues) expressed in Escherichia coli BL21 at 50 nM measured after 1 hr by kinomescan assay relative to control
Chain of Cyclin-dependent kinase 8 (P49336 whole entry, the tested form may be a part): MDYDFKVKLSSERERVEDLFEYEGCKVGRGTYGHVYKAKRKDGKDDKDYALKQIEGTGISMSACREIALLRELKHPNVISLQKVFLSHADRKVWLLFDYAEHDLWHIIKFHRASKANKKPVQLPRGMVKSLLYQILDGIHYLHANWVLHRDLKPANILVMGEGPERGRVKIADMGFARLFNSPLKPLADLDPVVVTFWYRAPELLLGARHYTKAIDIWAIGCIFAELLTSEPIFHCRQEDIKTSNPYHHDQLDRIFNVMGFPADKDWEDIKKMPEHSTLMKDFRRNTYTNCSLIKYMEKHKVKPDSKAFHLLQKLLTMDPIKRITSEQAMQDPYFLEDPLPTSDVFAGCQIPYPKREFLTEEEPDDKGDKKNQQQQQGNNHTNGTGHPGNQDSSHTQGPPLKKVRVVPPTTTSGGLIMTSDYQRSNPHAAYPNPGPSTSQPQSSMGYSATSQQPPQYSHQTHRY
Summary of the method: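 T7 phage-tagged kinase lysates from E. coli BL21 were mixed with streptavidin beads carrying biotinylated ligand and 50 nM compound. Incubated 1 h at room temperature with shaking, washed, then eluted 30 min with 0.5 μM non-biotinylated ligand. Kinase was quantified by qPCR. POC = (test − positive)/(DMSO − positive) ×100, with a control compound as positive.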

[9] = system: Hepatocyte growth factor receptor (Homo sapiens), P08581 [Y1235D]; assay: Inhibition of biotinylated ligand binding to human partial length MET Y1235D mutant (D1010 to S1367 residues) expressed in bacterial expression system at 50 nM measured after 1 hr by kinomescan assay relative to control; summary of the method: as §1
[10] = target: Serine/threonine-protein kinase pim-2 (Homo sapiens) (UniProt Q9P1W9); assay: Inhibition of biotinylated ligand binding to wild-type human partial length PIM2 (M1 to E291 residues) expressed in bacterial expression system at 50 nM measured after 1 hr by kinomescan assay relative to control
Chain of Serine/threonine-protein kinase pim-2 (Homo sapiens) (Q9P1W9 whole entry, looked up, the tested form may be a part): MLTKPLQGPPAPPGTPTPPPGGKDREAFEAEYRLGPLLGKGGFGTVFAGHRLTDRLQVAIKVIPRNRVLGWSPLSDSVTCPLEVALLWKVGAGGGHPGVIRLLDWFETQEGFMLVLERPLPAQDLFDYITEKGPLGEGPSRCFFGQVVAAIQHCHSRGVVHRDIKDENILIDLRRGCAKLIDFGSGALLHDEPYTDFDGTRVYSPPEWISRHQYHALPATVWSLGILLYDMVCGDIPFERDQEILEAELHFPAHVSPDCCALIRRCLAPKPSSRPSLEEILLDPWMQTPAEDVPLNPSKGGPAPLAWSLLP

[11] = target: cAMP-dependent protein kinase catalytic subunit alpha (Homo sapiens) (UniProt P17612); assay: Inhibition of biotinylated ligand binding to wild-type human partial length PKAC-alpha (G10 to F351 residues) expressed in bacterial expression system at 50 nM measured after 1 hr by kinomescan assay relative to control
[12] = target: Serine/threonine-protein kinase RIO1 (Homo sapiens) (UniProt Q9BRS2); assay: Inhibition of biotinylated ligand binding to wild-type human full length RIOK1 (M1 to K568 residues) expressed in bacterial expression system at 50 nM measured after 1 hr by kinomescan assay relative to control; summary of the method: as §1
Chain of Serine/threonine-protein kinase RIO1 (Homo sapiens) (Q9BRS2 whole entry, the tested form may be a part): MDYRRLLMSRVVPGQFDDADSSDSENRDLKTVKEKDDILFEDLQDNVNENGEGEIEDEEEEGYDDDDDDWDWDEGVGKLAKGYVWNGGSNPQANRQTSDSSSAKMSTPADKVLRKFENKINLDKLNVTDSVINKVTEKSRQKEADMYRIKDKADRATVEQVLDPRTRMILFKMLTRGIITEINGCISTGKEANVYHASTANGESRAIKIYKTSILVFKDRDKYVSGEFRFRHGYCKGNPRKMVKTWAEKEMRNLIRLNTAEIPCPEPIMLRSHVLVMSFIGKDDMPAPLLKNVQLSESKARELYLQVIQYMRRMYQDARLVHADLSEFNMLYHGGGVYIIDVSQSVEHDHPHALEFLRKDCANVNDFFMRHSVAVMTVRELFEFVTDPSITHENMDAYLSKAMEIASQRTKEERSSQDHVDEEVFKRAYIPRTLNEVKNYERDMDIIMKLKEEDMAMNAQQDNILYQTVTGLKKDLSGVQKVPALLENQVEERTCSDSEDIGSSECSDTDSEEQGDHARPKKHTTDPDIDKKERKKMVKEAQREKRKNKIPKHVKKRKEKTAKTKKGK

[13] = target: Serine/threonine-protein kinase RIO2 (Homo sapiens) (UniProt Q9BVS4); assay: Inhibition of biotinylated ligand binding to wild-type human partial length RIOK2 (M1 to D313 residues) expressed in mammalian expression system at 50 nM measured after 1 hr by kinomescan assay relative to control; summary of the method: as §2
Chain of Serine/threonine-protein kinase RIO2 (Homo sapiens) (Q9BVS4 whole entry, looked up, the tested form may be a part): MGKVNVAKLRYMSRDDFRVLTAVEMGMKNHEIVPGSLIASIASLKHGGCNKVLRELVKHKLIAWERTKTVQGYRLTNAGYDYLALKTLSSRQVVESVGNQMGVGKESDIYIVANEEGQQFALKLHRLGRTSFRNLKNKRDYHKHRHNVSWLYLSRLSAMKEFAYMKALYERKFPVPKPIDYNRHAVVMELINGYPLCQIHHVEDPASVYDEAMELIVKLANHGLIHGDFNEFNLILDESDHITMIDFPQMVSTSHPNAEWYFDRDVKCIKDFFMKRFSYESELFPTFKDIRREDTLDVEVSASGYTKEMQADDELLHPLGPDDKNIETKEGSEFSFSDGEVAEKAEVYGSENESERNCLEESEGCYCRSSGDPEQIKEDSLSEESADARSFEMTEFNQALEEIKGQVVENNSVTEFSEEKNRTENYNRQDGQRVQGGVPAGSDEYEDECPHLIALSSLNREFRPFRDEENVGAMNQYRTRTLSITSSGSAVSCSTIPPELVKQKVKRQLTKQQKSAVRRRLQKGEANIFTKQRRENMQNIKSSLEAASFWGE

[14] = target: Rho-associated protein kinase 2 (Homo sapiens) (UniProt O75116); assay: Inhibition of biotinylated ligand binding to wild-type human partial length ROCK2 (M1 to T431 residues) expressed in mammalian expression system at 50 nM measured after 1 hr by kinomescan assay relative to control; summary of the method: as §2
[15] = target: Non-receptor tyrosine-protein kinase TNK1 (Homo sapiens) (UniProt Q13470); assay: Inhibition of biotinylated ligand binding to wild-type human full length TNK1 (M1 to P661 residues) expressed in bacterial expression system at 50 nM measured after 1 hr by kinomescan assay relative to control; summary of the method: as §1
Chain of Non-receptor tyrosine-protein kinase TNK1 (Homo sapiens) (Q13470 whole entry, the tested form may be a part): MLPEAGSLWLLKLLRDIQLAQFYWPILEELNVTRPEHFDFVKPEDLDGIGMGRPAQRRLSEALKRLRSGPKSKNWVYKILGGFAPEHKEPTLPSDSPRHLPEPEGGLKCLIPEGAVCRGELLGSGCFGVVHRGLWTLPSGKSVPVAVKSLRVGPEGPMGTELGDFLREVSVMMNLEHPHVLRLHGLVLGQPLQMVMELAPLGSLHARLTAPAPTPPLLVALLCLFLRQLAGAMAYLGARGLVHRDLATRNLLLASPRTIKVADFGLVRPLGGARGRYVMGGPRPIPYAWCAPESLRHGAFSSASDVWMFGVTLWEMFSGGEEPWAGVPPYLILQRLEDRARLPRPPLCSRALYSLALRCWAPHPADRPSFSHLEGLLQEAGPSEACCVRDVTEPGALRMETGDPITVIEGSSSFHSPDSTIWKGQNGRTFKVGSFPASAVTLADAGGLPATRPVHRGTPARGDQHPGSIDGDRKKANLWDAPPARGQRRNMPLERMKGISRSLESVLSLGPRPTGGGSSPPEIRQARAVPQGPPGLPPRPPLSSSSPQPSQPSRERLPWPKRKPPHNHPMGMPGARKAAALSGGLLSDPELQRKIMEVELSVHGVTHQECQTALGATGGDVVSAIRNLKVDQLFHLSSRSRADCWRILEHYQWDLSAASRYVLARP

[16] = target: Protein kinase C theta type (Homo sapiens) (UniProt Q04759); assay: Inhibition of biotinylated ligand binding to wild-type human partial length PRKCQ (L350 to S706 residues) expressed in bacterial expression system at 50 nM measured after 1 hr by kinomescan assay relative to control; summary of the method: as §1
[17] = Selectivity ratio of EC50 for rat NRK cells to EC50 for human OCI-AML3 cells; format: toxicity; conditions: NRK cells versus OCI-AML3 cells, read-out: Ratio EC50
[18] = Selectivity ratio of EC50 for rat NRK cells to EC50 for human MV4-11 cells; format: toxicity; conditions: NRK cells versus MV4-11 cells, read-out: Ratio EC50
[19] = Selectivity ratio of EC50 for rat H9c2 cells to EC50 for human OCI-AML3 cells; format: toxicity; conditions: H9c2 cells versus OCI-AML3 cells, read-out: Ratio EC50
MOLM-13 = assay: cells; conditions: Homo sapiens, MOLM-13, 48 h
MV4-11 = assay: cells; conditions: Homo sapiens, MV4-11, 48 h
NRK = assay: cells; conditions: Rattus norvegicus, 48 h
H9c2 = assay: cells; conditions: Rattus norvegicus, H9c2, 48 h

Chain of Serine/threonine-protein kinase 32C (Homo sapiens) (Q86UX6 whole entry, the tested form may be a part): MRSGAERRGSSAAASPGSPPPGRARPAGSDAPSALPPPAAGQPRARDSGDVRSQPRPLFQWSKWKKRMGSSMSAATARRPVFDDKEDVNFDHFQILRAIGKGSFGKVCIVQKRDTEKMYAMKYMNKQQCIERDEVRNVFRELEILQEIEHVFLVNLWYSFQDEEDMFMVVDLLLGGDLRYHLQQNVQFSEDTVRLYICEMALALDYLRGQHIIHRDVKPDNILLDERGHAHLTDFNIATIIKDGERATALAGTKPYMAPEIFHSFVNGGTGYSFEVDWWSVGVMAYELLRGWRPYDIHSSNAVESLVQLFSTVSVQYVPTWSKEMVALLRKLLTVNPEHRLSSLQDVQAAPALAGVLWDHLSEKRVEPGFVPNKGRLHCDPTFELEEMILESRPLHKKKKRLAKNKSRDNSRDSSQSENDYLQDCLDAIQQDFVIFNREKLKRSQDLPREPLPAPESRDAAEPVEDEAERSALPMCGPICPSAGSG

CN(C)[C@@H]1CC[C@@]2(C)[C@@H](CC[C@@H]3[C@@H]2CC[C@]2(C)C(c4cccc5cnccc45)=CC[C@@H]32)C1
5.9 µM: EC50 (MOLM-13)
5.4 µM: EC50 (MV4-11)
16.2 µM: EC50 (NRK)
3 to 4: selectivity ratio [17] | selectivity ratio [18] | selectivity ratio [19]
> 80%: inhibition [1] | inhibition [2] | inhibition [3] | inhibition [4] | inhibition [5] | inhibition [6] | inhibition [7] | inhibition [8] | inhibition [9] | inhibition [10] | inhibition [11] | inhibition [12] | inhibition [13] | inhibition [14] | inhibition [15] | inhibition [16]
12.5 to 25 µM: EC50 (H9c2)

Reference: ChEMBL document CHEMBL4619723, “New CDK8 inhibitors as potential anti-leukemic agents - Design, synthesis and biological evaluation” (Bioorg Med Chem, 2020)
